Data from ChEMBL document CHEMBL3797085, “Structure-Based Design and Synthesis of Novel Inhibitors Targeting HDAC8 from Schistosoma mansoni for the Treatment of Schistosomiasis” (J Med Chem, 2016).
Active and inactive are the calls of the source. The calls are words filed in the database; no cut-off is given here.

Experiments:
Schistosoma mansoni [1] = experiment: Antiparasitic activity against schistosomula stage of Schistosoma mansoni assessed as parasite viability at 10 uM after 48 hrs by Alamar Blue assay relative to control; assay type: functional
Procedure, shortened: (§1)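 Mechanically transformed S. mansoni schistosomula, 100 per well, in Medium 199 with 10% FCS, penicillin, streptomycin and rifampicin, held 3 h at 37°C/5% CO2 before use. […] Resazurin added at 48 h; fluorescence (ex 530/em 590 nm) read 24 h later, corrected for drug-medium background. Ethanol-killed larvae as dead control. Triplicate wells, two biological replicates.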

Histone deacetylase 8 [2] = target: T1, Histone deacetylase 8 (Homo sapiens, UniProt Q9BY41); experiment: Inhibition of recombinant human HDAC8 using Fluor de Lys as substrate preincubated for 90 mins followed by BML-KI176 addition measured after 45 mins by fluorescence assay; conditions: read-out: IC50
T1 sequence (Q9BY41 whole entry): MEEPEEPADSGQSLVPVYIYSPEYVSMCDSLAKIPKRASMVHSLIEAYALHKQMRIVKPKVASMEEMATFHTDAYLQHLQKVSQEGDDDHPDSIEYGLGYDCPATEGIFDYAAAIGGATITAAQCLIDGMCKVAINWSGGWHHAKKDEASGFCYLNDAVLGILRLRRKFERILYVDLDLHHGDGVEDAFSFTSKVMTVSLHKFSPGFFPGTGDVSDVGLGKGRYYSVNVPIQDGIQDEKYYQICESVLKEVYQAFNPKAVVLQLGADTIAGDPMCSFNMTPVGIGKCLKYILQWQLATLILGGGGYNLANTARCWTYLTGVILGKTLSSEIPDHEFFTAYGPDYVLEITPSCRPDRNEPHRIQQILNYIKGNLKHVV

Histone deacetylase 1 [3] = target: T2, Histone deacetylase 1 (Homo sapiens, UniProt Q13547); experiment: Inhibition of recombinant human HDAC1 using Cbz-(Ac)Lys-AMC as substrate at 10 uM preincubated for 90 mins followed by trypsin addition measured after 20 mins by fluorescence assay relative to control
T2 sequence (Q13547 whole entry): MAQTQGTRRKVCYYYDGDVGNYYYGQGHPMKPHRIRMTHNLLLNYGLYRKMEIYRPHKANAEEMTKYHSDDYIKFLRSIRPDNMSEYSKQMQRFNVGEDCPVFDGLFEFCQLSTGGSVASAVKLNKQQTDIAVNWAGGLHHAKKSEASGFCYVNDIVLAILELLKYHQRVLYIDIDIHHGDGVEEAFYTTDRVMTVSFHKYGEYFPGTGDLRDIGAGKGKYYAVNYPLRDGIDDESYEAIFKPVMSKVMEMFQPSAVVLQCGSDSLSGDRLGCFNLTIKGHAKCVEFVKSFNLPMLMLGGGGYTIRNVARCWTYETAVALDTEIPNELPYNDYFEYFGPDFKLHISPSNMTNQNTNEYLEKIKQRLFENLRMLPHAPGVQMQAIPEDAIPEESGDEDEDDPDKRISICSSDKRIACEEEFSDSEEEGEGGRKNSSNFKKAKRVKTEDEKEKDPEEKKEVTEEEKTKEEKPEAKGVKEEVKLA

[4] = Cytotoxicity against HEK293 cells assessed as cell viability at 50 uM after 24 hrs by Alamar Blue assay relative to control; assay type: cell-based; conditions: human, read-out: Activity
Procedure, shortened: (§2)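 AlamarBlue added after 24 h, incubated a further 21 h; resorufin fluorescence ex 560/em 590 nm. Triplicates; viability relative to untreated cells; daunorubicin positive control.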

Histone deacetylase 8 [5] = target: T3, Histone deacetylase 8 (Schistosoma mansoni, UniProt A5H660); experiment: Inhibition of recombinant Schistosoma mansoni HDAC8 expressed in Escherichia coli using Fluor de Lys as substrate preincubated for 90 mins followed by BML-KI176 addition measured after 45 mins by fluorescence assay; conditions: read-out: IC50
T3 sequence (A5H660 whole entry): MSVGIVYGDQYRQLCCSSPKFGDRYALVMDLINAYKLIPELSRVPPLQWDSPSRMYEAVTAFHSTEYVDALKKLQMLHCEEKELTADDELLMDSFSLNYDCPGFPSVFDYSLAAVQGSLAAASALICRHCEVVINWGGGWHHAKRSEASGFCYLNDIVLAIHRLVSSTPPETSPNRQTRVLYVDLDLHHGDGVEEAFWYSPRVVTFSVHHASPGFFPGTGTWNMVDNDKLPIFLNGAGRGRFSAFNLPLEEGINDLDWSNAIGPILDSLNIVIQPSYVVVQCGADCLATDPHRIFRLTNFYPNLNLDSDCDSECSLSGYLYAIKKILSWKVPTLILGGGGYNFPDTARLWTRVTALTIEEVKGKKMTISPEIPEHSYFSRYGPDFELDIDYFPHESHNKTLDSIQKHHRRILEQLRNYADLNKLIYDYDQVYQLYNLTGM
Procedure, shortened: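 smHDAC8 produced in E. coli. Fluor de Lys kit: compound, Fluor de Lys-HDAC8 substrate (50 µM) and enzyme incubated 90 min at 37°C, then Developer II for 45 min at 30°C. Reaction stopped with trichostatin A (2 µM). Fluorescence read at ex 390/em 460 nm. IC50 given as mean ± S.E.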

Schistosoma mansoni [6] = experiment: Antiparasitic activity against schistosomula stage of Schistosoma mansoni assessed as parasite viability at 10 to 20 uM after 5 days by microscopy relative to control; assay type: functional, organism-based
Procedure, shortened: (§3)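 Microscopy viability: 2,000 schistosomula per well in M199 (10 mM HEPES, pH 7.4, supplemented), 37°C, 5% CO2; inhibitor at 10 or 20 µM in DMSO, medium refreshed daily, up to 5 days. Dead larvae scored by granular appearance, tegumental defects and lack of motility; ≥300 larvae per time point; % viable larvae. Three biological replicates in duplicate.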

Schistosoma mansoni [7] = experiment: Antiparasitic activity against adult Schistosoma mansoni assessed as separation of male and female worm pairs at 20 uM after 5 days by microscopy relative to control; assay type: functional
Procedure, shortened: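 Hamster-perfused worm pairs, ten per well in 2 mL buffered supplemented M199 (10 mM HEPES, pH 7.4), 37°C, 5% CO2, pre-cultured 5 days, then inhibitor in DMSO at 10 or 20 µM; medium and compound renewed daily. Pairs still coupled counted daily by microscopy for up to 5 days. Two biological replicates in triplicate.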

Schistosoma mansoni [8] = experiment: Antiparasitic activity against schistosomula stage of Schistosoma mansoni assessed as parasite viability at 20 uM after 48 hrs by Alamar Blue assay relative to control; assay type: functional; procedure, shortened: as §1
Schistosoma mansoni [9] = experiment: Antiparasitic activity against adult Schistosoma mansoni assessed as reduction in egg lying at 10 uM after 5 days by microscopy relative to control; assay type: functional, organism-based
Procedure, shortened: (§4)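 Adult worm pairs perfused from infected hamsters; ten pairs per well in 2 mL M199 (pH 7.4, 10 mM HEPES, supplemented as for schistosomula), 37°C, 5% CO2. Cultured 5 days before adding inhibitors in DMSO; medium and inhibitor refreshed daily. Eggs in recovered, centrifuged medium counted by microscopy. Two biological replicates in triplicate.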

Schistosoma mansoni [10] = experiment: Antiparasitic activity against schistosomula stage of Schistosoma mansoni assessed as parasite viability after 48 hrs by Alamar Blue assay; assay type: functional, organism-based; procedure, shortened: as §1
Schistosoma mansoni [11] = experiment: Antiparasitic activity against adult Schistosoma mansoni assessed as reduction in egg lying at 20 uM after 5 days by microscopy relative to control; assay type: functional; parameters: scale not given: the % may be the effect or the level left; procedure, shortened: as §4
Schistosoma mansoni [12] = experiment: Antiparasitic activity against schistosomula stage of Schistosoma mansoni assessed as parasite viability at 20 uM after 1 to 2 days by microscopy; assay type: functional, organism-based; procedure, shortened: as §3
Schistosoma mansoni [13] = experiment: Antiparasitic activity against schistosomula stage of Schistosoma mansoni assessed as parasite viability at 10 uM measured within 2 days by microscopy; assay type: functional, organism-based; procedure, shortened: as §3
HEK293 = experiment: Cytotoxicity against HEK293 cells assessed as cell viability after 24 hrs by Alamar Blue assay; assay type: cell-based; conditions: Homo sapiens, HEK293, 24 h; procedure, shortened: as §2
[14] = target: T4, Protein deacetylase HDAC6 (Homo sapiens, UniProt Q9UBN7); experiment: Inhibition of recombinant human HDAC6 using Cbz-(Ac)Lys-AMC as substrate preincubated for 90 mins followed by trypsin addition measured after 20 mins by fluorescence assay; conditions: read-out: IC50
T4 sequence (Q9UBN7 whole entry): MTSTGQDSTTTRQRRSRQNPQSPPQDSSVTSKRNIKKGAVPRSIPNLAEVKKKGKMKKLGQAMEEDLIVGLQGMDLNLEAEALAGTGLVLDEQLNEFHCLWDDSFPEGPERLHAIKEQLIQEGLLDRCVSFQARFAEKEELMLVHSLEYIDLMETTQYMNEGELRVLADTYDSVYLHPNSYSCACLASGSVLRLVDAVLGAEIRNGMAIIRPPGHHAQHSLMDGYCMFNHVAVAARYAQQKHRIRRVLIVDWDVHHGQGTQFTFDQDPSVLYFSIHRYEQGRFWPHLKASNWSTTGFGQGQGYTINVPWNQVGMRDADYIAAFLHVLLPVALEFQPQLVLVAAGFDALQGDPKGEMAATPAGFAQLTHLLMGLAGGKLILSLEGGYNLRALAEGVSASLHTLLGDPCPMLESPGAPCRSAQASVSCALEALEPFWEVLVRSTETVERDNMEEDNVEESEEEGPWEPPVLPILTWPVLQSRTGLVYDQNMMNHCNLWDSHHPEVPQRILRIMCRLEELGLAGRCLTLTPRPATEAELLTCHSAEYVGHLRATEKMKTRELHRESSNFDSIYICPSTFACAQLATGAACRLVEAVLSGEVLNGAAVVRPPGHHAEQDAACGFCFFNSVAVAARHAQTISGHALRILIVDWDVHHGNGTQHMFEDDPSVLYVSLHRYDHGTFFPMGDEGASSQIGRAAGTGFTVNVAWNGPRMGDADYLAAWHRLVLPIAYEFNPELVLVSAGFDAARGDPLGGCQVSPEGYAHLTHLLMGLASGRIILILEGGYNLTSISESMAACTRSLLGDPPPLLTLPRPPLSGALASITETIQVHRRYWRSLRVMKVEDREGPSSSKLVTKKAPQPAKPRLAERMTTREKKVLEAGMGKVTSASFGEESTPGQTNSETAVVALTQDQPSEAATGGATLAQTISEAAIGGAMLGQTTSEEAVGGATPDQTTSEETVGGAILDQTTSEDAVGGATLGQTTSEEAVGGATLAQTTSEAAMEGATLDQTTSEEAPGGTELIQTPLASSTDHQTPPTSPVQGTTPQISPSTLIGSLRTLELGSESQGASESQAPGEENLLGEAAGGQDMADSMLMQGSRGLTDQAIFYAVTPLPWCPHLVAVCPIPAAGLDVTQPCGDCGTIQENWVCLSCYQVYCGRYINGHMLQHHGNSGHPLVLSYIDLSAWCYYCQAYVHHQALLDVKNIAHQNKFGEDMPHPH

Histone deacetylase 1 [15] = target: T2, Histone deacetylase 1; experiment: Inhibition of recombinant human HDAC1 using Cbz-(Ac)Lys-AMC as substrate preincubated for 90 mins followed by trypsin addition measured after 20 mins by fluorescence assay; conditions: read-out: IC50

| Structure (SMILES) | IC50 (Histone deacetylase 8 [2]) [nM] | inhibition (Histone deacetylase 1 [3]) [%] | IC50 (Histone deacetylase 8 [5]) [nM] | EC50 (Schistosoma mansoni [10]) [nM] | IC50 [14] [nM] | IC50 (Histone deacetylase 1 [15]) [nM] | Activity (Schistosoma mansoni [1]) [%] | viability at 24 h, 50 µM [4] [%] | Activity (Schistosoma mansoni [6]) | Activity (Schistosoma mansoni [7]) [%] | Activity (Schistosoma mansoni [8]) [%] | Activity (Schistosoma mansoni [9]) | Activity (Schistosoma mansoni [10]) | Activity (Schistosoma mansoni [11]) [%] | Activity (Schistosoma mansoni [12]) | Activity (Schistosoma mansoni [13]) | IC50 (HEK293) [nM] |
| --- | --- | --- | --- | --- | --- | --- | --- | --- | --- | --- | --- | --- | --- | --- | --- | --- | --- |
| COc1ccc(C(=O)NO)cc1NC(=O)c1ccc(-c2ccccc2)cc1 | – | – | – | 16100 | – | – | 64.8 | 12.3 | inactive | 90 | 33.4 | Active | Dose-dependent effect | 80 | Active | Active | 199000 |
| O=C(NO)c1ccc(Cl)c(NC(=O)c2ccc(Cl)cc2)c1 | 292 | – | 235 | – | 90 | 3800 | 71.8 | 81.6 | – | – | 49.3 | – | – | – | – | – | – |
| O=C(NO)c1ccc(Cl)c(NC(=O)c2cccc(OCc3ccccc3)c2)c1 | 214 | – | 378 | – | 1500 | 9400 | 73.8 | 74.4 | – | – | 68.6 | – | – | – | – | – | – |
| O=C(NO)c1ccc(Cl)c(NC(=O)c2ccc(Cl)cc2Cl)c1 | 1180 | – | 191 | – | 800 | 31600 | 72.5 | 70.4 | – | – | 59.3 | – | – | – | – | – | – |
| O=C(NO)c1ccc(C(F)(F)F)c(NC(=O)c2ccccc2)c1 | 342 | – | 140 | – | 140 | 2400 | 99.9 | 96 | – | – | 77.4 | – | – | – | – | – | – |

Continued by falling IC50 (Histone deacetylase 8 [2]), values first:

| IC50 (Histone deacetylase 8 [2]) [nM] | inhibition (Histone deacetylase 1 [3]) [%] | IC50 (Histone deacetylase 8 [5]) [nM] | EC50 (Schistosoma mansoni [10]) [nM] | IC50 [14] [nM] | IC50 (Histone deacetylase 1 [15]) [nM] | Structure (SMILES) | Activity (Schistosoma mansoni [1]) [%] | viability at 24 h, 50 µM [4] [%] | Activity (Schistosoma mansoni [6]) | Activity (Schistosoma mansoni [7]) [%] | Activity (Schistosoma mansoni [8]) [%] | Activity (Schistosoma mansoni [9]) | Activity (Schistosoma mansoni [10]) | Activity (Schistosoma mansoni [11]) [%] | Activity (Schistosoma mansoni [12]) | Activity (Schistosoma mansoni [13]) | IC50 (HEK293) [nM] |
| --- | --- | --- | --- | --- | --- | --- | --- | --- | --- | --- | --- | --- | --- | --- | --- | --- | --- |
| 204 | – | 116 | – | 900 | 8400 | Cc1ccc(C(=O)NO)cc1NC(=O)c1ccccc1 | 82.9 | 71.2 | – | – | 72.4 | – | – | – | – | – | – |
| 149 | – | 92 | – | 600 | 2080 | CCOc1ccc(C(=O)NO)cc1NC(=O)c1ccc(-c2ccccc2)cc1 | 77.9 | 80.3 | – | – | 35.8 | – | Dose-dependent effect | – | – | – | – |
| 143 | 41.4 | 1080 | – | – | – | O=C(NO)c1cccc(NCc2ccccc2)c1 | – | – | – | – | – | – | – | – | – | – | – |
| 104 | 49.5 | 600 | – | – | – | Cc1ccc(C(=O)NO)cc1NC1CCCCC1 | 84.3 | 70.2 | – | – | – | – | – | – | – | – | – |
| 77.1 | – | 106 | – | 400 | 2600 | COc1ccc(C(=O)Nc2cc(C(=O)NO)ccc2OC)cc1 | 74.6 | 61.9 | – | – | 64.6 | – | – | – | – | – | – |
| 70.2 | 37.4 | 1580 | – | – | – | CN(C)c1cccc(C(=O)NO)c1 | 92.6 | 92.7 | – | – | – | – | – | – | – | – | – |
| 29 | – | 220 | – | 2600 | 3600 | CC(C)Oc1ccc(C(=O)NO)cc1NC(=O)c1ccccc1 | 75 | 129 | – | – | 68.7 | – | – | – | – | – | – |
